The chains are these.
B1: tRNA (parent)
chain: GUUCCGUUGGCGUAAUGGUAACGCGUCUCCCUCCUAAGGAGAAGACUGCGGGUUCGAGUCCCGUACGGAACG

The variants in the series derive from B1. As to the kind of experiment: yeast fitness, log relative to wild type (ln ratio); higher = fitter; tRNA-Arg(CCU), competitive growth, 37 C, 1 M NaCl. In short, it runs like this: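 Fitness is the natural log of each genotype's generations divided by the wild type's. Generations were derived as OD-scaled log2 output/input frequency from 125 bp paired-end Illumina counts, weighting replicates by inverse variance. Pools of the tRNA-Arg(CCU) variant library, on a HIS3 centromeric plasmid in BY4742 lacking the chromosomal gene, grew ~6.5 generations (~26.5 h) in SC-HIS 1M NaCl at 37 °C after 4 generations in SC-HIS at 30 °C.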
In the case of GGUCCAUUGGCGUAAUGGUAACGCGUUUCCCUCCUAAGGAGAAGAUUGCGGGUUCGAGUCCCGUACGGAUCG [U2G G6A C27U C46U A70U], the “yeast fitness (ln)” value was -0.106.

In the case of GGUCCAUUGGCGUAAUGGUAACGCGUUUCCCUCCUAAGGAGAAGAUUGCGGGUUCGAGUCCCGUACGGAGCG [U2G G6A C27U C46U A70G], the “yeast fitness (ln)” value is -0.0986.

Regarding GGUCCAUUGGCGUAAUGGUAACGCGUUUCCCUCCUAAGGAGAAGACUGCGGGUUCGAGUCCCGUAAGGGUUG [U2G G6A C27U C66A A69G A70U C71U], the “yeast fitness (ln)” value is -0.499.

On to GGUCCAUUGGCGUAAUGGUAACGCGUCUCCCUCCUAAGGAGAAGAUUGCGGGUUCGAGUCCCGUAAGGAUCG [U2G G6A C46U C66A A70U], for which the “yeast fitness (ln)” value is -0.059.

As for GGUCCAUUGGCGUAAUGGUAACGCGUCUCCCUCCUAAGGAGAAGAUUGCGGGUUCGAGUCCCGUAAGGAGCG [U2G G6A C46U C66A A70G], the “yeast fitness (ln)” value was -0.056.

As for GGUCCAUUGGCGUAAUGGUAACGCGUUUCCCUCCUAAGGAGAAGACUGCGGGUUCGAGUCCCGUAAGGAAUG [U2G G6A C27U C66A C71U], the “yeast fitness (ln)” value was -0.216.

GGUCCAUUGGCGUAAUGGUAACGCGUUUCCCUCCUAAGGAGAAGAUUGCGGGUUCGAGUCCCGUACGGAUUG [U2G G6A C27U C46U A70U C71U]: the “yeast fitness (ln)” value is -0.143.

As for GGUCCAUUGGCGUAAUGGUAACGCGUUUCCCUCCUAAGGAGAAGACUGCGGGUUCGAGUCCCGUAUGGGGUG [U2G G6A C27U C66U A69G A70G C71U], the “yeast fitness (ln)” value is -0.272.

With GGUCCAUUGGCGUAAUGGUAACGCGUUUCCCUCCUAAGGAGAAGACUGCGGGUUCGAGUCCCGUAUGGAGCG [U2G G6A C27U C66U A70G], the “yeast fitness (ln)” value was -0.227.

GGUCCAUUGGCGUAAUGGUAACGCGUUUCCCUCCUAAGGAGAAGACUGCGGGUUCGAGUCCCGUAUGGAUCG [U2G G6A C27U C66U A70U]: the “yeast fitness (ln)” value is -0.0165.

Take GGUCCAUUGGCGUAAUGGUAACGCGUUUCCCUCCUAAGGAGAAGACUGCGGGUUCGAGUCCCGUACGGAAUG [U2G G6A C27U C71U]: the “yeast fitness (ln)” value is -0.156.

As to GGUCCAUUGGCGUAAUGGUAACGCGUCUCCCUCCUAAGGAGAAGAUUGCGGGUUCGAGUCCCGUACGGAACG [U2G G6A C46U], the “yeast fitness (ln)” value is -0.0244.

On to GGUCCAUUGGCGUAAUGGUAACGCGUCUCCCUCCUAAGGAGAAGAUUGCGGGUUCGAGUCCCGUACGGAGUG [U2G G6A C46U A70G C71U], for which the “yeast fitness (ln)” value is -0.144.

With GGUCCAUUGGCGUAAUGGUAACGCGUCUCCCUCCUAAGGAGAAGAUUGCGGGUUCGAGUCCCGUAUGGGGUG [U2G G6A C46U C66U A69G A70G C71U], the “yeast fitness (ln)” value was -0.188.

With GGUCCAUUGGCGUAAUGGUAACGCGUCUCCCUCCUAAGGAGAAGAUUGCGGGUUCGAGUCCCGUAAGGGUCG [U2G G6A C46U C66A A69G A70U], the “yeast fitness (ln)” value is -0.0517.

As to GGUCCAUUGGCGUAAUGGUAACGCGUUUCCCUCCUAAGGAGAAGACUGCGGGUUCGAGUCCCGUAUGGAAUG [U2G G6A C27U C66U C71U], the “yeast fitness (ln)” value was -0.238.

For the variant GGUCCAUUGGCGUAAUGGUAACGCGUCUCCCUCCUAAGGAGAAGAUUGCGGGUUCGAGUCCCGUAUGGGACG [U2G G6A C46U C66U A69G], the “yeast fitness (ln)” value is -0.163.

Take GGUCCAUUGGCGUAAUGGUAACGCGUCUCCCUCCUAAGGAGAAGAUUGCGGGUUCGAGUCCCGUAAGGAGUG [U2G G6A C46U C66A A70G C71U]: the “yeast fitness (ln)” value was -0.148.

As for GGUCCAUUGGCGUAAUGGUAACGCGUCUCCCUCCUAAGGAGAAGAUUGCGGGUUCGAGUCCCGUACGGGGCG [U2G G6A C46U A69G A70G], the “yeast fitness (ln)” value is -0.115.

For GGUCCAUUGGCGUAAUGGUAACGCGUCUCCCUCCUAAGGAGAAGAUUGCGGGUUCGAGUCCCGUACGGGUCG [U2G G6A C46U A69G A70U], the “yeast fitness (ln)” value is -0.21.

For GGUCCAUUGGCGUAAUGGUAACGCGUUUCCCUCCUAAGGAGAAGACUGCGGGUUCGAGUCCCGUAAGGGUCG [U2G G6A C27U C66A A69G A70U], the “yeast fitness (ln)” value is -0.287.

Take GGUCCAUUGGCGUAAUGGUAACGCGUUUCCCUCCUAAGGAGAAGAUUGCGGGUUCGAGUCCCGUAUGGGUUG [U2G G6A C27U C46U C66U A69G A70U C71U]: the “yeast fitness (ln)” value was -0.394.

Consider GGUCCAUUGGCGUAAUGGUAACGCGUUUCCCUCCUAAGGAGAAGAUUGCGGGUUCGAGUCCCGUAUGGAAUG [U2G G6A C27U C46U C66U C71U], for which the “yeast fitness (ln)” value is -0.17.

On to GGUCCAUUGGCGUAAUGGUAACGCGUCUCCCUCCUAAGGAGAAGAUUGCGGGUUCGAGUCCCGUACGGGAUG [U2G G6A C46U A69G C71U], for which the “yeast fitness (ln)” value was -0.124.

Consider GGUCCAUUGGCGUAAUGGUAACGCGUCUCCCUCCUAAGGAGAAGAUUGCGGGUUCGAGUCCCGUACGGGGUG [U2G G6A C46U A69G A70G C71U], for which the “yeast fitness (ln)” value is -0.154.

For GGUCCAUUGGCGUAAUGGUAACGCGUUUCCCUCCUAAGGAGAAGACUGCGGGUUCGAGUCCCGUAUGGAGUG [U2G G6A C27U C66U A70G C71U], the “yeast fitness (ln)” value is -0.203.

For GGUCCAUUGGCGUAAUGGUAACGCGUCUCCCUCCUAAGGAGAAGAUUGCGGGUUCGAGUCCCGUAAGGAUUG [U2G G6A C46U C66A A70U C71U], the “yeast fitness (ln)” value was -0.106.

GGUCCAUUGGCGUAAUGGUAACGCGUUUCCCUCCUAAGGAGAAGAUUGCGGGUUCGAGUCCCGUAAGGGUCG [U2G G6A C27U C46U C66A A69G A70U]: the “yeast fitness (ln)” value is -0.134.

Take GGUCCAUUGGCGUAAUGGUAACGCGUUUCCCUCCUAAGGAGAAGAUUGCGGGUUCGAGUCCCGUAAGGGGCG [U2G G6A C27U C46U C66A A69G A70G]: the “yeast fitness (ln)” value is -0.134.

Take GGUCCAUUGGCGUAAUGGUAACGCGUCUCCCUCCUAAGGAGAAGAUUGCGGGUUCGAGUCCCGUACGGGACG [U2G G6A C46U A69G]: the “yeast fitness (ln)” value is -0.183.

On to GGUCCAUUGGCGUAAUGGUAACGCGUUUCCCUCCUAAGGAGAAGACUGCGGGUUCGAGUCCCGUAAGGAUCG [U2G G6A C27U C66A A70U], for which the “yeast fitness (ln)” value is -0.126.

On to GGUCCAUUGGCGUAAUGGUAACGCGUUUCCCUCCUAAGGAGAAGACUGCGGGUUCGAGUCCCGUAAGGAGCG [U2G G6A C27U C66A A70G], for which the “yeast fitness (ln)” value is -0.15.

With GGUCCAUUGGCGUAAUGGUAACGCGUCUCCCUCCUAAGGAGAAGAUUGCGGGUUCGAGUCCCGUACGGAUUG [U2G G6A C46U A70U C71U], the “yeast fitness (ln)” value was -0.449.

Consider GGUCCAUUGGCGUAAUGGUAACGCGUCUCCCUCCUAAGGAGAAGAUUGCGGGUUCGAGUCCCGUAAGGAAUG [U2G G6A C46U C66A C71U], for which the “yeast fitness (ln)” value was -0.134.

GGUCCAUUGGCGUAAUGGUAACGCGUCUCCCUCCUAAGGAGAAGAUUGCGGGUUCGAGUCCCGUAAGGAACG [U2G G6A C46U C66A]: the “yeast fitness (ln)” value was -0.093.

Turning to GGUCCAUUGGCGUAAUGGUAACGCGUCUCCCUCCUAAGGAGAAGAUUGCGGGUUCGAGUCCCGUAUGGAACG [U2G G6A C46U C66U], the “yeast fitness (ln)” value is -0.0595.

As to GGUCCAUUGGCGUAAUGGUAACGCGUUUCCCUCCUAAGGAGAAGAUUGCGGGUUCGAGUCCCGUAUGGGAUG [U2G G6A C27U C46U C66U A69G C71U], the “yeast fitness (ln)” value was -0.277.

Source of the values: the RNAGym collection of RNA variant scans (doi:10.1038/s41586-018-0170-7).
